Measured values: ChEMBL document CHEMBL1121964, “Potential neuroleptic agents. 2,6-Dialkoxybenzamide derivatives with potent dopamine receptor blocking activities” (J Med Chem, 1982)

Experiments:
Rattus norvegicus [1] = test: In vivo blocking of apomorphine induced stereotypies following 1 mg/kg i.p. in rats after 60 min.; type: functional; conditions: ip, 1 h, route intraperitoneal
Outline: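 Male Sprague-Dawley rats (250-300 g) received test compound ip in saline or water 60 min before sc apomorphine 1 mg/kg given into the neck. Stereotypy strength was scored at 5, 20, 40 and 60 min. It was derived by Theil's method with Sen's correction for ties, with a 90% confidence interval.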

Rattus norvegicus [2] = test: In vivo blocking of apomorphine induced hyperactivity following 1 mg/kg i.p. in rats after 60 min.; type: functional; conditions: ip, 1 h, route intraperitoneal
Outline: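 Male Sprague-Dawley rats (250-300 g) were dosed ip with test compound in saline or water 60 min before apomorphine 1 mg/kg sc into the neck. Behavior was scored at 5, 20, 40 and 60 min. It was calculated by Theil's method with Sen's tie correction, with a 90% confidence interval.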

[3] = The acute toxicity was assessed after (ip) administration in male Sprague-Dawley rats; type: organism-based; conditions: rat, in vivo
Rattus norvegicus [4] = test: The dosage at which 50% of the animals were cataleptic was measured after (ip) administration in male Sprague-Dawley rats; type: functional
Outline: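 Eight rats per dose level were tested. Both forelimbs were placed on a 7-cm-high horizontal bar, and failure to step off within 60 s counted as cataleptic. Testing was done 1, 2, 4, 8 and 24 h post-dose. ED50 with 95% confidence interval came from probit analysis of each compound's peak cataleptic effect.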

SMILES	ED50 (Rattus norvegicus [1]) [µmol/kg]	ED50 (Rattus norvegicus [2]) [µmol/kg]	LD50 [3] [µmol/kg]	ED50 (Rattus norvegicus [4]) [µmol/kg]
COc1ccc(Br)c(OC)c1C(=O)NCC1CCCN1 (stereo not drawn)	100	47	–	–
CCN1CCCC1CNC(=O)c1c(OC(C)C)cccc1OC(C)C.Cl (stereo not drawn)	> 80	> 80	~160	–
CCN1CCCC1CNC(=O)c1c(OC)ccc(Br)c1OC.Cl (stereo not drawn)	21.3	12.8	817	47
CCN1CCC[C@H]1CNC(=O)c1c(OC)ccc(Br)c1OC.Cl	–	–	794	24.5
CCN1CCCC1CNC(=O)c1c(OC)c(Cl)cc(Br)c1OC (stereo not drawn)	7.3	3.9	206	5
CCOc1cccc(OCC)c1C(=O)NCC1CCCN1CC (stereo not drawn)	> 40	23.4	–	–
CCOc1ccc(Cl)c(OCC)c1C(=O)NCC1CCCN1CC (stereo not drawn)	7.2	2.8	–	31
CCN1CCC[C@@H]1CNC(=O)c1c(OC)ccc(Br)c1OC	> 196	120	–	–
CCN1CCCC1CNC(=O)c1c(Cl)cccc1Cl (stereo not drawn)	> 80	> 80	–	–
CCN1CCC[C@H]1CNC(=O)c1c(OC)ccc(Cl)c1OC.Cl	11.7	5.6	~826	–
O=C(CCCN1CCC(O)(c2ccc(Cl)cc2)CC1)c1ccc(F)cc1 [HALOPERIDOL]	0.27	0.29	–	0.67
CCN1CCC[C@@H]1CNC(=O)c1c(OC)c(Br)cc(Br)c1OC	> 82	13.1	159	–
CCOc1ccc(Br)c(OCC)c1C(=O)NCC1CCCN1CC (stereo not drawn)	4.7	1.1	–	15.7
CCN1CCCC1CNC(=O)c1cc(S(N)(=O)=O)ccc1OC (stereo not drawn) [SULPIRIDE]	212	65.6	–	161
CCOc1ccc(Br)c(OCC)c1C(=O)NC[C@@H]1CCCN1CC.Cl	1.9	0.47	206	8.9
CCN1CCCC1CNC(=O)c1c(OC)c(Br)cc(Br)c1OC.Cl (stereo not drawn)	4.6	1.15	177	8.2
CCN1CCC[C@H]1CNC(=O)c1c(OC)c(Br)cc(Br)c1OC	2.1	0.44	–	5.3
CCN1CCCC1CNC(=O)c1c(OC)ccc(Cl)c1OC (stereo not drawn)	42.7	30.8	–	–
CCN(CC1CCCN1CC)C(=O)c1c(OC)c(Br)cc(Br)c1OC (stereo not drawn)	> 80	> 80	–	–
CCN1CCCC1CNC(=O)c1c(OC)c(Cl)cc(Cl)c1OC (stereo not drawn)	5.4	3.1	224	16.8
